ChEMBL document CHEMBL1938358, “A multivalent approach to the discovery of long-acting β(2)-adrenoceptor agonists for the treatment of asthma and COPD” (Bioorg Med Chem Lett, 2012)
Active and inactive are the calls of the source. The rule behind the calls is not given here.

How the values were obtained:
[1] = molecular target: T1, Beta-2 adrenergic receptor (Homo sapiens, UniProt P07550); test: Displacement of [3H]dihydroalprenolol from beta2-adrenoceptor after 90 mins by liquid scintillation counting
Target sequence in this assay (P07550 whole entry): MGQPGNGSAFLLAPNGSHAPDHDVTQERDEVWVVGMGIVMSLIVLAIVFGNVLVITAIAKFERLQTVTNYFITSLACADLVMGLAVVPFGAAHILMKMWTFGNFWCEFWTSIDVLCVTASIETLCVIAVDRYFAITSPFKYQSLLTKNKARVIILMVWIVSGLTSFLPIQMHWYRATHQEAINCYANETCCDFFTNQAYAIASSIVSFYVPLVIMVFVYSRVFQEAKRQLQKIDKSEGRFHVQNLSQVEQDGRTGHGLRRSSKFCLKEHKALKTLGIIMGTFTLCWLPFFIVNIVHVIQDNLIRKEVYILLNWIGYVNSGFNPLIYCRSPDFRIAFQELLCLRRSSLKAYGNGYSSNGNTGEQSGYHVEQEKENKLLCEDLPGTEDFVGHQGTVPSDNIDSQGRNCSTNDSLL

[2] = molecular target: T1, Beta-2 adrenergic receptor; test: Agonist activity at recombinant human beta2-adrenoceptor expressed in whole cells assessed as cAMP accumulation by homogeneous radioimmunoassay; assay type: functional, cell-based
Target sequence in this assay (P07550 whole entry): as above

[3] = molecular target: T1, Beta-2 adrenergic receptor; test: Ratio of pEC50 for recombinant human beta2-adrenoceptor expressed in whole cells to pEC50 for beta2-adrenoceptor endogenously expressed in human BEAS-2B cells; assay type: cell-based
Summary of the method: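 cAMP accumulation was measured by homogeneous radioimmunoassay (Flashplate) in two systems: whole cells overexpressing cloned human β2-adrenoceptor, and BEAS-2B human bronchial epithelial cells with endogenous β2-adrenoceptor. Potency was taken from each, and intrinsic activity from BEAS-2B.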
Target sequence in this assay (P07550 whole entry, looked up): as the sequence (P07550 whole entry) above

[4] = molecular target: Beta-1 adrenergic receptor (Homo sapiens, UniProt P08588); test: Agonist activity at recombinant human beta1-adrenoceptor expressed in whole cells assessed as cAMP accumulation by homogeneous radioimmunoassay; assay type: functional, cell-based
[5] = molecular target: T1, Beta-2 adrenergic receptor; test: Agonist activity at beta2-adrenoceptor endogenously expressed in human BEAS-2B cells assessed as cAMP accumulation by homogeneous radioimmunoassay; assay type: functional, cell-based
Target sequence in this assay (P07550 whole entry): as above

Homo sapiens = species: Homo sapiens; test: Selectivity ratio of pEC50 for recombinant human beta2-adrenoceptor to pEC50 for human beta1-adrenoceptor
Summary of the method: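 Agonist stimulation of cAMP accumulation was measured by homogeneous radioimmunoassay (Flashplate) in whole cells overexpressing cloned human β2- or β1-adrenoceptor. Selectivity was calculated as the ratio of agonist EC50 potencies at the two subtypes.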

Cavia porcellus [6] = test: Bronchoprotective activity in Ach-stimulated guinea pig assessed as reduction in pulmonary resistance at 30 ug/mL administered via nebulization measured after 1.5 hrs by head-out plethysmography; assay type: functional, organism-based
Summary of the method: (§1)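 Guinea pigs dosed by nebulization, with water as control. Pulmonary resistance was measured in anesthetized, spontaneously breathing animals by head-out plethysmography. Bronchoconstriction was induced with increasing intravenous acetylcholine doses. The read-out was PD2, the ACh dose needed to double baseline resistance.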

Cavia porcellus [7] = test: Bronchoprotective activity in Ach-stimulated guinea pig assessed as reduction in pulmonary resistance at 30 ug/mL administered via nebulization measured at 48 hrs post-dosing by head-out plethysmography; assay type: functional, organism-based; summary of the method: as §1
Cavia porcellus [8] = test: Bronchoprotective activity in Ach-stimulated guinea pig assessed as reduction in pulmonary resistance at 300 ug/mL administered via nebulization measured after 24 hrs by head-out plethysmography; assay type: functional, organism-based

Chain of Beta-1 adrenergic receptor (P08588 whole entry): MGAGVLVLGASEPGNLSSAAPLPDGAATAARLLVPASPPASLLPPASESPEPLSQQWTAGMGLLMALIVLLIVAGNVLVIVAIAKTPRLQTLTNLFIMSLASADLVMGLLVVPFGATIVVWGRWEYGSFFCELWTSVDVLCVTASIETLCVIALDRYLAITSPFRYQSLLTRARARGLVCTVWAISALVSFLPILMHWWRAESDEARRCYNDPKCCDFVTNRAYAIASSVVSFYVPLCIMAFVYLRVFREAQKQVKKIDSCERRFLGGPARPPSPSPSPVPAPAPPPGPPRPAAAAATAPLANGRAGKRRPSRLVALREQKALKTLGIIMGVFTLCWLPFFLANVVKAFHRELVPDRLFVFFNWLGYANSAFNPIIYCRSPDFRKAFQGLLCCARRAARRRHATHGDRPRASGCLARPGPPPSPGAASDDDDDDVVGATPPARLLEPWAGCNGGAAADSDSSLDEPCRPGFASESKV

| SMILES | IC50 [1] | EC50 [2] | other results |
| --- | --- | --- | --- |
| OCc1cc(C(O)CN[C@H]2CC[C@H](NCC(O)c3ccc(O)c(CO)c3)CC2)ccc1O (some centres not stated) | 5010 nM | – | – |
| OCc1cc(C(O)CNCc2cccc(CNCC(O)c3ccc(O)c(CO)c3)c2)ccc1O (configuration not stated) | 20000 nM | – | – |
| OCc1cc(C(O)CNCCCCNCC(O)c2ccc(O)c(CO)c2)ccc1O (configuration not stated) | 10000 nM | – | – |
| COc1ccc(C(O)CNc2ccc(CCNCC(O)c3ccc(O)c(CO)c3)cc2)c(OC)c1 (configuration not stated) | – | 39.8 nM | – |
| CC(C)CCc1ccc(C(O)CNc2ccc(CCNCC(O)c3ccc(O)c(CO)c3)cc2)cc1 (configuration not stated) | – | 63.1 nM | – |
| OCc1cc(C(O)CNCc2ccc(CNCC(O)c3ccc(O)c(CO)c3)cc2)ccc1O (configuration not stated) | 50100 nM | – | – |
| OCc1cc(C(O)CNCCc2ccc(NCC(O)c3ccccc3)cc2)ccc1O (configuration not stated) | 39.8 nM | 0.316 nM | – |
| OCc1cc(C(O)CNC2CCC(CC3CCC(NCC(O)c4ccc(O)c(CO)c4)CC3)CC2)ccc1O (configuration not stated) | 20000 nM | – | – |
| OCc1cc(C(O)CNCC2CCCC(CNCC(O)c3ccc(O)c(CO)c3)C2)ccc1O (configuration not stated) | 10000 nM | – | – |
| COc1ccc(OC)c(C(O)CNc2ccc(CCNCC(O)c3ccc(O)c(CO)c3)cc2)c1 (configuration not stated) | – | 6.31 nM | – |
| OCc1cc(C(O)CNCCc2ccc(NCC(O)c3ccc4ccccc4c3)cc2)ccc1O (configuration not stated) | – | 50.1 nM | – |
| OCc1cc(C(O)CNCCc2ccc(NCC(O)c3ccc(-c4ccccc4)cc3)cc2)ccc1O (configuration not stated) | – | 39.8 nM | – |
| CC(C)(C)c1ccc(C(O)CNc2ccc(CCNCC(O)c3ccc(O)c(CO)c3)cc2)cc1 (configuration not stated) | – | 50.1 nM | – |
| OCc1cc(C(O)CNC2Cc3ccc(NCC(O)c4ccccc4)cc3C2)ccc1O (configuration not stated) | – | 5.01 nM | – |
| Cc1ccc(C(O)CNc2ccc(CCNCC(O)c3ccc(O)c(CO)c3)cc2)cc1 (configuration not stated) | – | 2.51 nM | – |
| Nc1c(Cl)cc([C@@H](O)CNCCc2ccc(NC[C@H](O)c3ccccc3)cc2)cc1Cl | – | 0.398 nM | – |
| OCc1cc(C(O)CNCCc2ccc(NCC(O)c3ccc(F)cc3)cc2)ccc1O (configuration not stated) | – | 2 nM | – |

| SMILES | IC50 [1] | EC50 [2] | other results |
| --- | --- | --- | --- |
| OC(CNCCc1ccc(NCC(O)c2ccccc2)cc1)c1ccccc1 (configuration not stated) | 251 nM | – | – |
| OCc1cc([C@@H](O)CNCCc2ccc(NC[C@@H](O)c3ccccc3)cc2)ccc1O (mixture of isomers) | – | 0.316 nM | Ratio [3]: 10; EC50 [4]: 251 nM; EC50 [5]: 3.98 nM |
| O=CNc1cc([C@@H](O)CNCCc2ccc(NC[C@H](O)c3ccccc3)cc2)ccc1O [MILVETEROL] | – | 0.0631 nM | Ratio (Homo sapiens): > 300; Ratio [3]: 10; Activity (Cavia porcellus [6]): Active; EC50 [4]: 25.1 nM; Activity (Cavia porcellus [7]): Active; EC50 [5]: 0.501 nM |
| OCc1cc(C(O)CNCCc2ccc(OCC(O)c3ccccc3)cc2)ccc1O (configuration not stated) | – | 0.398 nM | – |
| CC(C)(CNCC(O)c1ccc(O)c(CO)c1)CNCC(O)c1ccc(O)c(CO)c1 (configuration not stated) | 251000 nM | – | – |
| OCc1cc(C(O)CNCc2ccc(NCC(O)c3ccc(O)c(CO)c3)cc2)ccc1O (configuration not stated) | 2000 nM | – | – |
| OCc1cc(C(O)CNCCc2ccc(CCNCC(O)c3ccc(O)c(CO)c3)cc2)ccc1O (configuration not stated) | 100000 nM | – | – |
| OCc1cc(C(O)CNCCCCCCOCCCCc2ccccc2)ccc1O (configuration not stated) | – | – | Activity (Cavia porcellus [7]): inactive; Activity (Cavia porcellus [8]): Active |
| OCc1cc(C(O)CNCCCCCCNCC(O)c2ccc(O)c(CO)c2)ccc1O (configuration not stated) | 7940 nM | – | – |
| CN(CC(O)c1ccccc1)c1ccc(CCNCC(O)c2ccc(O)c(CO)c2)cc1 (configuration not stated) | – | 2 nM | – |
| OCc1cc(C(O)CNCCc2ccc(NCC(O)c3ccc(Cl)cc3)cc2)ccc1O (configuration not stated) | – | 1.58 nM | – |
| OCc1cc(C(O)CNCCc2ccc(NCC(O)c3ccc(O)cc3)cc2)ccc1O (configuration not stated) | – | 7.94 nM | – |
| O=c1ccc2c([C@@H](O)CNCCc3ccc(NC[C@H](O)c4ccccc4)cc3)ccc(O)c2[nH]1 | – | 0.126 nM | Ratio [3]: 10; EC50 [5]: 1.26 nM |
| OCc1cc([C@@H](O)CNCCc2ccc(NC[C@H](O)c3ccccc3)cc2)ccc1O | – | 0.1 nM | Ratio (Homo sapiens): > 300; Ratio [3]: 10; Activity (Cavia porcellus [6]): Active; EC50 [4]: 251 nM; Activity (Cavia porcellus [7]): inactive; EC50 [5]: 1.26 nM |
| CC(C)(Cc1ccc(NCC(O)c2ccccc2)cc1)NCC(O)c1ccc(O)c(CO)c1 (configuration not stated) | – | 0.316 nM | – |
| OCc1cc(C(O)CNCCc2ccc(NCC(O)c3ccc(O)c(CO)c3)cc2)ccc1O (configuration not stated) | 251 nM | – | – |
